Consider 27 molecules from ChEMBL document CHEMBL3352550, “Discovery and optimization of 4,5-diarylisoxazoles as potent dual inhibitors of pyruvate dehydrogenase kinase and heat shock protein 90” (J Med Chem, 2014).

Data set [1] addresses T1, Heat shock protein HSP90 (Homo sapiens, UniProt P07900+P08238). In words: Inhibition of geldanamycin-BODIPY binding to full-length HSP90 (unknown origin) by fluorescence polarization based competition assay. It counts as protein assay. Summed up: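 Fluorescence polarization competition using full-length HSP90 and geldanamycin-BODIPY as probe.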
The target of data set [2] is T2, [Pyruvate dehydrogenase (acetyl-transferring)] kinase isozyme 1, mitochondrial (Homo sapiens, UniProt Q15118). In words: Inhibition of recombinant PDHK1 (unknown origin) expressed in Escherichia coli incubated for 1 hr by ELISA.
T2 sequence (Q15118 whole entry): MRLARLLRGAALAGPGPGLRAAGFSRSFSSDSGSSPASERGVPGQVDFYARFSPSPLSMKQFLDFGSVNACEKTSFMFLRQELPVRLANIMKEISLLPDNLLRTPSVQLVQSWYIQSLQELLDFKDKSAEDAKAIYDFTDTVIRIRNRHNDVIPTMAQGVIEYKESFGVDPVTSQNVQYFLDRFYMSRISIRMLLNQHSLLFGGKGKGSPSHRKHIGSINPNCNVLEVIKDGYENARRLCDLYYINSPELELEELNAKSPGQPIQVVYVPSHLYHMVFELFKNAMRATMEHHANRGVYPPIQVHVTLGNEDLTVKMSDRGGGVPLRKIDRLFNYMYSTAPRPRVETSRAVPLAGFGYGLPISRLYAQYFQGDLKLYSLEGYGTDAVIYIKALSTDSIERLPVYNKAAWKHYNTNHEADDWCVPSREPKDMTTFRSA
The target of data set [3] is T2, [Pyruvate dehydrogenase (acetyl-transferring)] kinase isozyme 1, mitochondrial. The experiment in a line: Inhibition of recombinant PDHK1 (unknown origin) expressed in Escherichia coli at 10 uM incubated for 1 hr by ELISA. Summed up: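 Recombinant His6-SUMO-PDHK1 was expressed in E. coli and purified on nickel resin. It was used at 0.25 µg/well on immobilized PDHA1 substrate (0.5 µg/well) with 10 µM ATP in 50 mM HEPES, 10 mM MgCl2 and 1 mM EGTA. Compounds were screened at 10 µM and percent inhibition was recorded. Detection used anti-p-PDHA1(S293) for 1 h and HRP secondary antibody for 1 h, then o-phenylenediamine, read at OD490.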

In data set [4] the target is T1, Heat shock protein HSP90. The experiment in a line: Inhibition of HSP90 in human NCI-H1299 cells assessed as increase in HSP70 protein levels at 10 uM incubated for 12 hrs by immunoblotting method. The class given is cell-based. Summed up:
(§1)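 NCI-H1299 cells were treated for 12 h and lysed in RIPA buffer with protease inhibitors. Equal protein was loaded per lane, run on a gel and transferred to nitrocellulose. Membranes were blocked in TBST with 3% BSA for 1 h at room temperature, then probed with primary antibody for 2 h and secondary antibody for 1 h, both at room temperature. Bands were detected by ECL.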

Data set [5] concerns the target T1, Heat shock protein HSP90. In words: Inhibition of HSP90 in human NCI-H1299 cells assessed as reduction in c-MET protein levels at 10 uM incubated for 12 hrs by immunoblotting method. The class given is cell-based. Summed up: as §1
Data set [6] has as its target T1, Heat shock protein HSP90. The experiment in a line: Inhibition of HSP90 in human NCI-H1299 cells assessed as reduction in HER2 protein levels at 10 uM incubated for 12 hrs by immunoblotting method. It counts as cell-based. Summed up: as §1
In general terms: A western blot detects proteins with antibodies after separation by electrophoresis.

The target in data set [7] is T1, Heat shock protein HSP90. The experiment in a line: Inhibition of HSP90 in human NCI-H1299 cells assessed as reduction in AKT protein levels at 10 uM incubated for 12 hrs by immunoblotting method. It counts as cell-based. Summed up: as §1
The nature of data set [8]: Efflux ratio in human Caco2 cells. To be noted: Caco-2. (Passage across Caco-2 layers is used to estimate intestinal permeability.)
A short description of data set [9]: Apparent permeability from apical to basolateral side in human Caco2 cells. To be noted: Caco-2.
A short description of data set [10]: Apparent permeability from basolateral to apical side in human Caco2 cells. To be noted: Caco-2.

Calls of active or inactive are those of the source. The calls are words filed in the database; no cut-off is given here.

On to `COc1ccc(-c2c(C(=O)NC3CCN(S(C)(=O)=O)CC3)noc2-c2cc(Cl)c(O)cc2O)cc1`, for which the concentration for half-maximal inhibition (IC50) at Heat shock protein HSP90 [1] was determined as 45 nM; in [2] it was 130 nM. In data set [3], the inhibition is > 50%.
Regarding `O=C(/C=C/c1noc(-c2cc(Cl)c(O)cc2O)c1-c1ccc(O)cc1)N1CCN(c2ccc(Cl)c(Cl)c2)CC1`, the results for the IC50 (at Heat shock protein HSP90 [1]; in data set [2]) were 3939 nM and 1420 nM, respectively. Also, the inhibition in data set [3] is > 50%.
For `COc1ccc(N2CCN(C(=O)/C=C/c3noc(-c4cc(Cl)c(O)cc4O)c3-c3ccc(O)cc3)CC2)cc1` the same measures were 576 nM, 952 nM and > 50%.
On to `COc1ccc(-c2c(C(=O)NC3CCN(CC4CC4)CC3)noc2-c2cc(Cl)c(O)cc2O)cc1`, for which the IC50 on Heat shock protein HSP90 [1] came out at 39 nM; in data set [2] it was 28 nM. Also, the inhibition entry on Heat shock protein HSP90 [4], on Heat shock protein HSP90 [5], on Heat shock protein HSP90 [6] and at Heat shock protein HSP90 [7] was “Active” throughout. In data set [3], the inhibition was > 50%.
Turning to `COc1ccc(-c2c(C(=O)NC3CCN(Cc4ccccc4)CC3)noc2-c2cc(Cl)c(O)cc2O)cc1`, the IC50 at Heat shock protein HSP90 [1] came out at 36 nM; in [2], 25 nM. Besides, the inhibition entry on Heat shock protein HSP90 [4], on Heat shock protein HSP90 [5], at Heat shock protein HSP90 [6] and on Heat shock protein HSP90 [7] was “Active” in each case. Besides, in data set [3], the inhibition was > 50%.
In the case of `COc1ccc(-c2c(/C=C/C(=O)N3CCN(c4ncccn4)CC3)noc2-c2cc(Cl)c(O)cc2O)cc1`, the IC50 at Heat shock protein HSP90 [1] came to 208 nM; in [2], 1070 nM. The efflux ratio in [8] worked out at 0.74. The inhibition result on Heat shock protein HSP90 [4], on Heat shock protein HSP90 [5], on Heat shock protein HSP90 [6] and on Heat shock protein HSP90 [7] was “Active” each time. Also, the Papp A→B in data set [9] stood at 6.9 ×10⁻⁶ cm/s. Also, the basolateral-to-apical permeability (Papp B→A) in data set [10] came to 5.09 ×10⁻⁶ cm/s. Besides, in data set [3], the inhibition is > 50%.
For the molecule `CCNC(=O)N1CCC(NC(=O)c2noc(-c3cc(Cl)c(O)cc3O)c2-c2ccc(OC)cc2)CC1`, the values for the IC50 (at Heat shock protein HSP90 [1]; in [2]) were 20 nM and 150 nM, respectively. Further, the inhibition in [3] was > 50%.
For `COc1ccc(-c2c(C(=O)Nc3ccncc3)noc2-c2cc(Cl)c(O)cc2O)cc1` the same measures were 154 nM, 580 nM and > 50%.
Regarding `COc1ccc(-c2c(/C=C/C(=O)N3CCN(c4cccc(OC)c4)CC3)noc2-c2cc(Cl)c(O)cc2O)cc1`, the IC50 on Heat shock protein HSP90 [1] was determined as 718 nM; in [2], 491 nM. Moreover, the inhibition in data set [3] is > 50%.
On to `COc1ccc(-c2c(C(=O)NC3CCN(Cc4ccc(Cl)cc4Cl)CC3)noc2-c2cc(Cl)c(O)cc2O)cc1`, for which the concentration for half-maximal inhibition (IC50) came to 127 nM at Heat shock protein HSP90 [1] and 160 nM in data set [2]. In data set [3], the inhibition was > 50%.
Turning to `COc1ccc(-c2c(/C=C/C(=O)N3CCN(c4ccccn4)CC3)noc2-c2cc(Cl)c(O)cc2O)cc1`, the IC50 at Heat shock protein HSP90 [1] worked out at 215 nM; in data set [2], 1050 nM. Besides, the inhibition in data set [3] is > 50%.
For `COc1ccc(-c2c(/C=C/C(=O)N3CCN(c4ccc(OC)cc4)CC3)noc2-c2cc(Cl)c(O)cc2O)cc1` the same measures were 700 nM, 557 nM and > 50%.
For `O=C(/C=C/c1noc(-c2cc(Cl)c(O)cc2O)c1-c1ccc(O)cc1)N1CCN(c2cccc(C(F)(F)F)c2)CC1` the same measures were 1859 nM, 2950 nM and > 50%.
Regarding `COc1ccc(-c2c(/C=C/C(=O)N3CCN(c4cccc(C(F)(F)F)c4)CC3)noc2-c2cc(Cl)c(O)cc2O)cc1`, the results for the 50% inhibitory concentration (IC50) (on Heat shock protein HSP90 [1]; in data set [2]) were 2255 nM and 2370 nM, respectively. Also, the inhibition in [3] was > 50%.
Regarding `COc1ccc(-c2c(C(=O)Nc3ccc(N(C)C)cc3)noc2-c2cc(Cl)c(O)cc2O)cc1`, the IC50 on Heat shock protein HSP90 [1] turned out to be 91 nM; in [2] it was 380 nM. Further, the inhibition in [3] is > 50%.
The matching figures for `COc1ccc(-c2c(C(=O)NCc3ccc(Cl)cc3Cl)noc2-c2cc(Cl)c(O)cc2O)cc1`: 1600 nM, 610 nM and > 50%.
The matching figures for `COc1ccc(-c2c(C(=O)NC3CCN(CC(C)C)CC3)noc2-c2cc(Cl)c(O)cc2O)cc1`: 23 nM, 68 nM and > 50%.
For `COc1ccc(-c2c(/C=C/C(=O)N3CCN(c4ccccc4)CC3)noc2-c2cc(Cl)c(O)cc2O)cc1` the same measures were 677 nM, 1920 nM and > 50%.
In the case of `COc1ccc(-c2c(C(=O)NC3CCN(C(C)=O)CC3)noc2-c2cc(Cl)c(O)cc2O)cc1`, the IC50 on Heat shock protein HSP90 [1] turned out to be 25 nM; in data set [2], 210 nM. In data set [3], the inhibition is > 50%.
For `COc1ccc(-c2c(/C=C/C(=O)N3CCN(c4ccccc4OC)CC3)noc2-c2cc(Cl)c(O)cc2O)cc1` the same measures were 596 nM, 845 nM and > 50%.
For `O=C(/C=C/c1noc(-c2cc(Cl)c(O)cc2O)c1-c1ccc(O)cc1)N1CCN(c2ccccn2)CC1` the same measures were 357 nM, 878 nM and > 50%.
The matching figures for `COc1ccc(-c2c(C(=O)N3CCC(Cc4ccccc4)CC3)noc2-c2cc(Cl)c(O)cc2O)cc1`: > 10000 nM, > 10000 nM and < 50%.
With `COc1ccc(-c2c(/C=C/C(=O)N3CCN(c4ccc(Cl)c(Cl)c4)CC3)noc2-c2cc(Cl)c(O)cc2O)cc1`, the half-inhibitory concentration (IC50) at Heat shock protein HSP90 [1] came to 4232 nM; in [2], 4310 nM. For the same molecule, the inhibition in [3] is > 50%.
Regarding `COc1ccc(CN2CCC(NC(=O)c3noc(-c4cc(Cl)c(O)cc4O)c3-c3ccc(OC)cc3)CC2)cc1`, the IC50 was found to be 16 nM at Heat shock protein HSP90 [1] and 17 nM in data set [2]. Also, the efflux ratio in [8] is 9.04. The inhibition entry on Heat shock protein HSP90 [4], on Heat shock protein HSP90 [5], at Heat shock protein HSP90 [6] and at Heat shock protein HSP90 [7] was “Active” throughout. Also, in [9], the Papp A→B came out at 0.962 ×10⁻⁶ cm/s. Also, the Papp B→A in data set [10] worked out at 8.7 ×10⁻⁶ cm/s. Besides, the inhibition in data set [3] was > 50%.
`COc1ccc(-c2c(C(=O)NC3CCN(Cc4ccncc4)CC3)noc2-c2cc(Cl)c(O)cc2O)cc1`: the values for the IC50 (at Heat shock protein HSP90 [1]; in data set [2]) were 15 nM and 59 nM, respectively. The inhibition in data set [3] was > 50%.
For the molecule `COc1cccc(N2CCN(C(=O)/C=C/c3noc(-c4cc(Cl)c(O)cc4O)c3-c3ccc(O)cc3)CC2)c1`, the IC50 on Heat shock protein HSP90 [1] was 666 nM; in data set [2] it was 776 nM. Further, in data set [8], the efflux ratio is 2.29. In addition, the inhibition result on Heat shock protein HSP90 [4], at Heat shock protein HSP90 [5], at Heat shock protein HSP90 [6] and on Heat shock protein HSP90 [7] was “Active” in each case. In addition, the apical-to-basolateral permeability (Papp A→B) in data set [9] was 6.54 ×10⁻⁶ cm/s. For the same molecule, the Papp B→A in [10] turned out to be 15 ×10⁻⁶ cm/s. Besides, the inhibition in data set [3] is > 50%.
In the case of `O=C(/C=C/c1noc(-c2cc(Cl)c(O)cc2O)c1-c1ccc(O)cc1)N1CCN(c2ncccn2)CC1`, the IC50 at Heat shock protein HSP90 [1] came out at 338 nM; in data set [2] it was 521 nM. Also, in [3], the inhibition is > 50%.

One may read the IC50 as the concentration that inhibits the measured activity by half. A word on the inhibition: it is the change of the read-out against control, counted positive when it falls. The term efflux ratio denotes a quotient of directional permeabilities that is used to spot active efflux. The term Papp A→B denotes how fast a substance crosses the layer from the apical side. A word on the Papp B→A: it is the apparent permeability from the basolateral to the apical side of a cell layer.
